Test results as given in ChEMBL document CHEMBL1149444, “Discovery of imidazo[1,2-b][1,2,4]triazines as GABA(A) alpha2/3 subtype selective agonists for the treatment of anxiety” (J Med Chem, 2006).
Active and inactive are the calls of the source. No cut-off for these calls is given here.

Experiments:
[1] = Half life in rhesus at 1 mg/kg, iv or 1 mg/kg, po; type: ADME, organism-based, Macaca mulatta; conditions: rhesus monkey, in vivo
Method in brief: (§1)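 Pharmacokinetics in rat, dog or rhesus after 1 mg/kg iv and 1 mg/kg po dosing. Plasma clearance (mL/min/kg), half-life (h), volume of distribution (L/kg) and oral bioavailability (%) were derived.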

[2] = molecular target: GABA-A receptor; alpha-2/beta-3/gamma-2 (Homo sapiens) (UniProt P18507+P28472+P47869); assay: Efficacy against recombinant human GABAA alpha2 receptor plus beta3gamma2 expressed in L(tk-) cells by whole cell patch clamp method relative to chlordiazepoxide; type: functional, cell-based
Method in brief: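 Whole-cell patch clamp on L(tk-) cells stably expressing human alpha subunit plus beta3gamma2. GABA applied at an EC20-equivalent concentration. Modulation of that current measured across increasing test-compound concentrations. Efficacy is expressed relative to the maximal response to the full agonist chlordiazepoxide, set at 1.00.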

[3] = molecular target: T1, GABA-A receptor; alpha-3/beta-3/gamma-2 (Homo sapiens, UniProt P18507+P28472+P34903); assay: Displacement of [3H]Ro 15-1788 from recombinant human GABAA alpha3 receptor plus beta-3-gamma-2 expressed in L(tk-) cells; type: cell-based
T1 sequence (P18507 whole entry): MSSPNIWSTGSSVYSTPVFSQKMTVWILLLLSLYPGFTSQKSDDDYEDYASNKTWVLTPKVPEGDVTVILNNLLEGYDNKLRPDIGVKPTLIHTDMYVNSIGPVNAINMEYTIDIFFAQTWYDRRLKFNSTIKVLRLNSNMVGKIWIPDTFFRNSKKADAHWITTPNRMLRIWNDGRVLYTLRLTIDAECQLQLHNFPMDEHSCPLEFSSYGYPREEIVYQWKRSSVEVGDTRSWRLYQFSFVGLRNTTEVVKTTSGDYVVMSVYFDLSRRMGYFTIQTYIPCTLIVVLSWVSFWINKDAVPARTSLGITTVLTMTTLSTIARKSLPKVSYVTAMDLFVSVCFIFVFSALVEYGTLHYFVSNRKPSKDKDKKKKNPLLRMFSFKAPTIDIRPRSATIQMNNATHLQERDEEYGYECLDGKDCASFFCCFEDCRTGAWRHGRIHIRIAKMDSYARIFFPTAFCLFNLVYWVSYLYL
T1 sequence (P28472 whole entry): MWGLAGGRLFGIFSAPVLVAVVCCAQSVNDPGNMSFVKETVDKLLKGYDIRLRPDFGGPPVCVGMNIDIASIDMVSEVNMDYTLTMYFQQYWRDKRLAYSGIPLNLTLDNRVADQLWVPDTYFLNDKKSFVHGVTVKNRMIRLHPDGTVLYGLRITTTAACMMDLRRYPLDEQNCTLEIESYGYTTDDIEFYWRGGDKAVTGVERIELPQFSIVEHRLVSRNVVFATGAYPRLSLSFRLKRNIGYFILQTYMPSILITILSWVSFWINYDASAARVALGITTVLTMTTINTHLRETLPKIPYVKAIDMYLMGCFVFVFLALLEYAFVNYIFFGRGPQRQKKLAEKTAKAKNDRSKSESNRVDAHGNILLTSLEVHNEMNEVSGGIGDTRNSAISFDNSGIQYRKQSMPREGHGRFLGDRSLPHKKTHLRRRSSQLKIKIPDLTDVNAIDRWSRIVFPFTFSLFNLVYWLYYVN
T1 sequence (P34903 whole entry): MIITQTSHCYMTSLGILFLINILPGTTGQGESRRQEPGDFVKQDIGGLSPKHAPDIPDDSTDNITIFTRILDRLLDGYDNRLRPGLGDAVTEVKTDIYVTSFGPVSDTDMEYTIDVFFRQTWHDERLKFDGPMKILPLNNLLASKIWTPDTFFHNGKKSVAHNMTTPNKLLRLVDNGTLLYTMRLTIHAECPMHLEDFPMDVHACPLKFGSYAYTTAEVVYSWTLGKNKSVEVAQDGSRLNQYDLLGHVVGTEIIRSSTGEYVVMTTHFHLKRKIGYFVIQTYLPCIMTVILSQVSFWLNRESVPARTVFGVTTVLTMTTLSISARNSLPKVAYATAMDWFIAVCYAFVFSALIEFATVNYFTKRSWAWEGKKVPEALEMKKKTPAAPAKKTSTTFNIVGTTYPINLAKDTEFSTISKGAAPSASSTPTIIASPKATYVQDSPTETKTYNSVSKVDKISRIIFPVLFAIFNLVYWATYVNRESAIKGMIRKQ
Method in brief: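 Inhibition of [3H]Ro15-1788 binding to human recombinant GABAA receptors stably expressed in L(tk-) cells, alpha subunit combined with beta3 and gamma2. Six to eight test concentrations spaced in half-log units. Ki reported as geometric mean of n = 2-12.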

[4] = Plasma clearance in rhesus at 1 mg/kg, iv or 1 mg/kg, po; type: ADME, organism-based, Macaca mulatta; conditions: rhesus monkey; method in brief: as §1
Rattus norvegicus [5] = species: Rattus norvegicus; assay: Plasma concentration in rat; type: ADME, organism-based; conditions: in vivo
Method in brief: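 Central benzodiazepine receptor occupancy in rat after oral dosing, measured by displacement of [3H]Ro15-1788 binding. Plasma concentration was measured at the dose giving 50% occupancy.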

[6] = Oral bioavailability in rat at 1 mg/kg, iv or 1 mg/kg, po; type: ADME, organism-based; conditions: in vivo; method in brief: as §1
Rattus norvegicus [7] = assay: Sedation in rat chain pulling assay upto 10 mg/kg, po; type: functional, organism-based; parameters: dose 10 mg/kg
Method in brief: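 Rat chain-pulling assay for sedation. Mean response rate recorded over a 60 min trial starting immediately after oral dosing up to 10 mg/kg. n = 11-12 per group. Significance versus vehicle at p < 0.01.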

With `CC(C)(O)c1cnn2c(-c3ccc(F)c(-c4c(F)cccc4C#N)c3)cnc2n1` the half-life [1] was 4.9 h, the Efficacy [2] was 0.38% and the Ki [3] was 2 nM. For the same compound, the clearance [4] was 5.8 mL/min/kg, the concentration (Rattus norvegicus [5]) was 56 nM and the bioavailability [6] was 77%. For the same compound, the Activity (Rattus norvegicus [7]) was “inactive”.
